Tests used:
Assay type in all cases: functional, cell-based
[1] = tested on: COLO 205; assay: Antiproliferative activity against human COLO205 cells after 72 hrs by CellTiter-Glo assay; details: COLO 205, 72 h
Summary of the method: (§1)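 Cells from ATCC, checked mycoplasma-free by PCR, grown in RPMI with 10% FBS, 1% penicillin/streptomycin and 2 mM L-glutamine. Seeded and incubated 24 h, then exposed to 0.3, 1, 3 and 10 μM for 72 h. Viability was read by CellTiter-Glo relative to 0.1% DMSO vehicle. IC50 came from standard curve analysis, with doxorubicin as positive control. Three independent experiments, each in triplicate.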

[2] = tested on: K562; assay: Antiproliferative activity against human K562 cells after 72 hrs by CellTiter-Glo assay; details: K562, 72 h; summary of the method: as §1
[3] = tested on: T47D; assay: Antiproliferative activity against human T47D cells after 72 hrs by CellTiter-Glo assay; summary of the method: as §1

SMILES: O=C1C(O)=CC(=O)c2c(O)cccc21
- IC50 [1]: > 10000 nM
- IC50 [2]: > 10000 nM
- IC50 [3]: > 10000 nM

SMILES: COC1=CC(=O)c2cccc(O)c2C1=O
- IC50 [1]: > 10000 nM
- IC50 [2]: > 10000 nM
- IC50 [3]: > 10000 nM

SMILES: NC(=O)COC1=CC(=O)c2c(O)cccc2C1=O
- IC50 [1]: 700 nM
- IC50 [2]: 900 nM
- IC50 [3]: 1700 nM

SMILES: COC(=O)COC1=CC(=O)c2ccccc2C1=O
- IC50 [1]: > 10000 nM
- IC50 [2]: > 10000 nM
- IC50 [3]: > 10000 nM

SMILES: COC1=CC(=O)c2c(OC)cccc2C1=O
- IC50 [1]: > 10000 nM
- IC50 [2]: > 10000 nM
- IC50 [3]: > 10000 nM

SMILES: O=C(O)COC1=CC(=O)c2c(O)cccc2C1=O
- IC50 [1]: > 10000 nM
- IC50 [2]: > 10000 nM
- IC50 [3]: > 10000 nM

SMILES: CN(C)C(=O)COC1=CC(=O)c2c(O)cccc2C1=O
- IC50 [1]: 1700 nM
- IC50 [2]: 1200 nM
- IC50 [3]: 1000 nM

SMILES: COC(=O)COC1=CC(=O)c2c(O)cccc2C1=O
- IC50 [1]: 1900 nM
- IC50 [2]: 1300 nM
- IC50 [3]: 2200 nM

SMILES: COC1=CC(=O)c2c(O)cccc2C1=O
- IC50 [1]: 2300 nM
- IC50 [2]: 1400 nM
- IC50 [3]: 2000 nM

SMILES: O=C1C=C(O)C(=O)c2c(O)cccc21
- IC50 [1]: > 10000 nM
- IC50 [2]: > 10000 nM
- IC50 [3]: > 10000 nM
